# According to ChEMBL document CHEMBL1142158, “Antibacterial activity and mechanism of action of a novel anilinouracil-fluoroquinolone hybrid compound” (Antimicrob Agents Chemother, 2007):
# The source made the active and inactive calls. No cut-off for these calls is given here.
# Legend:
# [1] = tested on: Staphylococcus aureus; assay: Antibacterial activity against HB-EMAU-resistant Staphylococcus aureus Smith; format: functional
# In short: (§1)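 Broth microdilution per CLSI with modified incubation. Log-phase cultures in cation-adjusted Mueller-Hinton broth, seeded at 1 x 10^5 CFU/ml. Compounds from DMSO stocks, 1% DMSO final. Incubated 37°C, 16 to 20 h, shaken. Growth read as OD600. MIC is the lowest concentration with no apparent growth. Run in quadruplicate; highest value reported.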
# [2] = Cytotoxicity against human MRC5 cells; format: cell-based
# In short: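 MRC-5 human diploid fibroblasts, 4 x 10^3 cells per well, exposed to compound from DMSO stock (final 1%) in minimal essential medium with 10% fetal calf serum for 72 h at 37°C beside a DMSO-only control.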
# [3] = tested on: Streptococcus pneumoniae; assay: Antibacterial activity against penicillin-resistant Streptococcus pneumoniae 700673; format: functional
# In short: (§2)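 Streptococci tested by CLSI broth microdilution in Mueller-Hinton broth with 5% defibrinated horse blood, log-phase inoculum at 1 x 10^5 CFU/ml. Incubated 37°C with shaking, 16 to 20 h, in 5% humidified CO2. Compounds at 1% DMSO final. MIC is the lowest concentration without growth by OD600. Quadruplicate; highest MIC reported.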
# [4] = tested on: Bacillus cereus; assay: Antibacterial activity against Bacillus cereus 4342; format: functional
# [5] = tested on: Bacillus subtilis; assay: Inhibition of DNA synthesis in Bacillus subtilis BD54; format: functional, organism-based
# In short: (§3)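 B. subtilis BD54 grown to log phase in C plus 50 medium; compound in DMSO added with [8-3H]adenine at time zero, at 5x or 1x MIC; samples over time. DNA = alkali-insensitive TCA-insoluble label; RNA = total TCA-insoluble minus DNA. Effect judged against diluent-control incorporation.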
# [6] = tested on: Bacillus anthracis; assay: Antibacterial activity against Bacillus anthracis Sterne; format: functional
# [7] = tested on: Pseudomonas aeruginosa; assay: Antibacterial activity against Pseudomonas aeruginosa 27853; format: functional
# [8] = tested on: Staphylococcus aureus; assay: Antibacterial activity against HB-EMAU-resistant and ciprofloxacin-resistant Staphylococcus aureus Smith; format: functional; in short: as §1
# [9] = tested on: Escherichia coli; assay: Antibacterial activity against Escherichia coli J53; format: functional
# [10] = tested on: Staphylococcus aureus; assay: Antibacterial activity against methicillin-resistant Staphylococcus aureus 1094; format: functional; in short: as §1
# [11] = tested on: Streptococcus pyogenes; assay: Antibacterial activity against Streptococcus pyogenes 12344; format: functional
# [12] = tested on: Streptococcus pneumoniae; assay: Antibacterial activity against penicillin-resistant Streptococcus pneumoniae 700671; format: functional; in short: as §2
# [13] = tested on: Enterococcus faecium; assay: Antibacterial activity against Enterococcus faecium 19434; format: functional; in short: as §1
# [14] = tested on: Staphylococcus aureus; assay: Antibacterial activity against methicillin-resistant Staphylococcus aureus B42876; format: functional; in short: as §1
# [15] = tested on: Enterococcus faecalis; assay: Antibacterial activity against vancomycin-resistant Enterococcus faecalis 51299; format: functional; in short: as §1
# [16] = Inhibition of Bacillus subtilis topoisomerase 4
# [17] = tested on: Staphylococcus aureus; assay: Antibacterial activity against methicillin-resistant Staphylococcus aureus 1123; format: functional; in short: as §1
# [18] = tested on: Staphylococcus aureus; assay: Antibacterial activity against Staphylococcus aureus Smith in presence of 10% FCS; format: functional
# [19] = tested on: Staphylococcus aureus; assay: Antibacterial activity against methicillin-resistant Staphylococcus aureus 1132; format: functional; in short: as §1
# [20] = tested on: Staphylococcus aureus; assay: Antibacterial activity against ciprofloxacin-resistant Staphylococcus aureus Smith; format: functional; in short: as §1
# [21] = tested on: Staphylococcus aureus; assay: Antibacterial activity against mupirocin-resistant Staphylococcus aureus 777; format: functional; in short: as §1
# [22] = tested on: Enterococcus faecalis; assay: Antibacterial activity against vancomycin-resistant Enterococcus faecalis 51575; format: functional; in short: as §1
# [23] = tested on: Staphylococcus aureus; assay: Antibacterial activity against Staphylococcus aureus 25923; format: functional; in short: as §1
# [24] = tested on: Escherichia coli; assay: Antibacterial activity against ciprofloxacin-resistant Escherichia coli XL1-Blue; format: functional; in short: as §1
# [25] = tested on: Bacillus thuringiensis; assay: Antibacterial activity against Bacillus thuringiensis 10792; format: functional
# [26] = tested on: Staphylococcus aureus; assay: Antibacterial activity against Staphylococcus aureus 1081; format: functional; in short: as §1
# [27] = tested on: Staphylococcus aureus; assay: Antibacterial activity against Staphylococcus aureus Smith 13709; format: functional; in short: as §1
# [28] = tested on: Enterococcus faecium; assay: Antibacterial activity against vancomycin-resistant Enterococcus faecium 1644; format: functional; in short: as §1
# [29] = tested on: Bacillus thuringiensis; assay: Antibacterial activity against Bacillus thuringiensis 33679; format: functional
# [30] = tested on: Stenotrophomonas maltophilia; assay: Antibacterial activity against Stenotrophomonas maltophilia 13637; format: functional
# [31] = tested on: Bacillus subtilis; assay: Antibacterial activity against Bacillus subtilis BD54; format: functional
# [32] = tested on: Enterococcus faecium; assay: Antibacterial activity against vancomycin-resistant Enterococcus faecium B42762; format: functional; in short: as §1
# [33] = Inhibition of Bacillus subtilis gyrase
# [34] = tested on: Streptococcus pneumoniae; assay: Antibacterial activity against penicillin-resistant Streptococcus pneumoniae 700670; format: functional; in short: as §2
# [35] = tested on: Bacillus cereus; assay: Antibacterial activity against Bacillus cereus 6464; format: functional
# [36] = tested on: Enterococcus faecalis; assay: Antibacterial activity against Enterococcus faecalis 29212; format: functional; in short: as §1
# [37] = tested on: Klebsiella pneumoniae; assay: Antibacterial activity against Klebsiella pneumoniae 5657; format: functional
# [38] = tested on: Streptococcus pneumoniae; assay: Antibacterial activity against penicillin-resistant Streptococcus pneumoniae 700677; format: functional; in short: as §2
# [39] = tested on: Streptococcus pneumoniae; assay: Antibacterial activity against Streptococcus pneumoniae 49619; format: functional; in short: as §2
# [40] = tested on: Staphylococcus aureus; assay: Antibacterial activity against mupirocin-sensitive Staphylococcus aureus 2529; format: functional
# [41] = Therapeutic index, CC50 for MRC5 cells/MIC for Staphylococcus aureus Smith; format: cell-based; details: human
# [42] = tested on: Enterococcus faecium; assay: Antibacterial activity against vancomycin and linezolid-resistant Enterococcus faecium F118; format: functional; in short: as §1
# [43] = tested on: Enterococcus faecalis; assay: Antibacterial activity against vancomycin-resistant Enterococcus faecalis 700802; format: functional; in short: as §1
# [44] = tested on: Streptococcus pneumoniae; assay: Antibacterial activity against penicillin-resistant Streptococcus pneumoniae 700674; format: functional; in short: as §2
# [45] = tested on: Bacillus subtilis; assay: Inhibition of protein synthesis in Bacillus subtilis BD54; format: functional, organism-based
# In short: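 Log-phase B. subtilis BD54 in C plus 50 medium; compound in DMSO (5x or 1x MIC) and L-[4,5-3H]leucine added together at time zero; samples taken at intervals. Protein synthesis measured as TCA-precipitable radioactivity, compared with diluent-control incorporation.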
# [46] = tested on: Bacillus subtilis; assay: Inhibition of RNA synthesis in Bacillus subtilis BD54; format: functional, organism-based; in short: as §3
# [47] = biological target: T1, DNA polymerase subunit gamma-1 (Homo sapiens, UniProt P54098); assay: Inhibition of human DNA polymerase gamma
# T1 sequence (P54098 whole entry): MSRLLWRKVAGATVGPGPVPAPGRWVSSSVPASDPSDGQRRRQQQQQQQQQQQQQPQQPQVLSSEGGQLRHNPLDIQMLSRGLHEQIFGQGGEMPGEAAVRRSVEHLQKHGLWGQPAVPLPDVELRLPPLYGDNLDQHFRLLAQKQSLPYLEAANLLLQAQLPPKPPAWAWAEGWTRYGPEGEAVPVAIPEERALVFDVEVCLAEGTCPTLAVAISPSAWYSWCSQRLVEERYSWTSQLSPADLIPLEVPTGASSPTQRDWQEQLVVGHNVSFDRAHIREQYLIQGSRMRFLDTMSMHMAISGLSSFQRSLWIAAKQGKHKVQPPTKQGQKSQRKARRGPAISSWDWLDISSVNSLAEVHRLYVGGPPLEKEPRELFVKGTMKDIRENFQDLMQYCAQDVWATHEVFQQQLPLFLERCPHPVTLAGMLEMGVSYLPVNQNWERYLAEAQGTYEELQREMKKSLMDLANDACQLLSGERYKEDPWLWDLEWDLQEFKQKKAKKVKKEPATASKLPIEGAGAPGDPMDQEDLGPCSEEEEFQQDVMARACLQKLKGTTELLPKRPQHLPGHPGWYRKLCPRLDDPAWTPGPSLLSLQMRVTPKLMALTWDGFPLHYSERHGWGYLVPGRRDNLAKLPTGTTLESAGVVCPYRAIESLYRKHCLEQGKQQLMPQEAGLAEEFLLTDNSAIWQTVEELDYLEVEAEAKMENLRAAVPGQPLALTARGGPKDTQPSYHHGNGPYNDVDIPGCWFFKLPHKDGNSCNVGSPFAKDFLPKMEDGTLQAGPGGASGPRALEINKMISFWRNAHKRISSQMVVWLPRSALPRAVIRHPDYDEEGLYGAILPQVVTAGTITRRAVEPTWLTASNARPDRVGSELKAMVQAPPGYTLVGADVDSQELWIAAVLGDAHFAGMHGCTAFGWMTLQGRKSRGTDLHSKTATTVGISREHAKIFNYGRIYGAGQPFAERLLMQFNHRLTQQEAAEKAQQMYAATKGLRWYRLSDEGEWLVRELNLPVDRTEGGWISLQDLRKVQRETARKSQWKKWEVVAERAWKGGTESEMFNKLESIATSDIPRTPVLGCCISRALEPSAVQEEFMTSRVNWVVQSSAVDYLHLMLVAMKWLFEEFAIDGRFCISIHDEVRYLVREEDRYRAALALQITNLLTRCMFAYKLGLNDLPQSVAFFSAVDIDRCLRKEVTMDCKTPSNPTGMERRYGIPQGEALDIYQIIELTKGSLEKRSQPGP
# In short: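 Calf thymus pol alpha or human pol gamma, 0.025 to 0.06 U, added to compound dilutions in reaction mixture; 25 min at 37°C; stopped with ice-cold 10% TCA/10 mM pyrophosphate; precipitated [3H]DNA collected on filters and counted. Ki values for dGTP-competitive inhibitors obtained by truncated assay lacking dGTP.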
compound,measurement,setting,value
CC1CN(c2c(F)cc3c(=O)c(C(=O)O)cn(C4CC4)c3c2F)CCN1 (stereo not given),MIC,[1],0.078 µg/mL
same,CC50,[2],> 80 µg/mL
same,MIC,[3],0.156 µg/mL
same,MIC,[4],0.078 µg/mL
same,Activity,[5],Active
same,MIC,[6],0.039 µg/mL
same,MIC,[7],0.313 µg/mL
same,MIC,[8],5 µg/mL
same,MIC,[9],0.01 µg/mL
same,MIC,[10],20 µg/mL
same,MIC,[11],0.156 µg/mL
same,MIC,[12],0.313 µg/mL
same,MIC,[13],10 µg/mL
same,MIC,[14],80 µg/mL
same,MIC,[15],0.313 µg/mL
same,IC50,[16],4.2 µM
same,MIC,[17],20 µg/mL
same,MIC,[18],0.078 µg/mL
same,MIC,[19],0.156 µg/mL
same,MIC,[20],5 µg/mL
same,MIC,[21],40 µg/mL
same,MIC,[22],0.313 µg/mL
same,MIC,[23],0.156 µg/mL
same,MIC,[24],40 µg/mL
same,MIC,[25],0.156 µg/mL
same,MIC,[26],10 µg/mL
same,MIC,[27],0.078 µg/mL
same,MIC,[28],40 µg/mL
same,MIC,[29],0.078 µg/mL
same,MIC,[30],0.078 µg/mL
same,MIC,[31],0.039 µg/mL
same,MIC,[32],40 µg/mL
same,IC50,[33],5.6 µM
same,MIC,[34],0.313 µg/mL
same,MIC,[35],0.078 µg/mL
same,MIC,[36],0.313 µg/mL
same,MIC,[37],0.156 µg/mL
same,MIC,[38],0.625 µg/mL
same,MIC,[39],0.313 µg/mL
same,MIC,[40],80 µg/mL
same,selectivity ratio,[41],> 1000
same,MIC,[42],80 µg/mL
same,MIC,[43],0.313 µg/mL
same,MIC,[44],0.625 µg/mL
CCc1cc(Nc2cc(=O)n(CCCCO)c(=O)[nH]2)ccc1C,MIC,[1],> 80 µg/mL
same,CC50,[2],46 µg/mL
same,MIC,[3],2.5 µg/mL
same,MIC,[4],1.25 µg/mL
same,Activity,[5],Active
same,MIC,[6],2.5 µg/mL
same,MIC,[7],> 80 µg/mL
same,MIC,[8],> 80 µg/mL
same,MIC,[9],> 80 µg/mL
same,MIC,[10],5 µg/mL
same,MIC,[11],1.25 µg/mL
same,MIC,[12],2.5 µg/mL
same,MIC,[13],5 µg/mL
same,MIC,[14],5 µg/mL
same,MIC,[15],5 µg/mL
same,IC50,[16],> 500 µM
same,MIC,[17],5 µg/mL
same,MIC,[18],20 µg/mL
same,MIC,[19],5 µg/mL
same,Activity,[45],inactive
same,MIC,[20],5 µg/mL
same,MIC,[21],10 µg/mL
same,MIC,[22],5 µg/mL
same,MIC,[23],5 µg/mL
same,MIC,[24],> 80 µg/mL
same,MIC,[25],1.25 µg/mL
same,MIC,[26],5 µg/mL
same,MIC,[27],5 µg/mL
same,Activity,[46],inactive
same,MIC,[28],2.5 µg/mL
same,MIC,[29],2.5 µg/mL
same,MIC,[30],> 80 µg/mL
same,MIC,[31],1.25 µg/mL
same,MIC,[32],5 µg/mL
same,IC50,[33],> 500 µM
same,MIC,[34],5 µg/mL
same,MIC,[35],1.25 µg/mL
same,MIC,[36],5 µg/mL
same,MIC,[37],> 80 µg/mL
same,MIC,[38],2.5 µg/mL
same,MIC,[39],2.5 µg/mL
same,MIC,[40],20 µg/mL
same,Ki,[47],> 1010 µM
same,MIC,[42],10 µg/mL
same,MIC,[43],5 µg/mL
same,MIC,[44],5 µg/mL
